Paper PMC8551014 (Nature chemical biology, 2021)
Entries after “also recorded” stand apart in the source; their conditions may differ.

Tests used:
[1] = molecular target: dpIRE1α* (dephosphorylated IRE1α*) (Homo sapiens, UniProt O75460); assay: In vitro determination of dpIRE1α*–inhibitor complex Kdimer; type: biochemical; conditions: relative to apo-dpIRE1α*
Procedure, shortened: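 IRE1α* dephosphorylated overnight at 4 °C with λ-PPase (5:1 molar) in HEPES pH 7.5/NaCl/1 mM MnCl2/DTT/Brij 35; checked by phospho-protein blot. Then titrated two-fold from 2 or 4 μM in Tris pH 7.5 assay buffer; 30 min RT with 50 μM test compound. Alexa647-quencher XBP1 mini-substrate (6 μM final). Fluorescence ex 650/em 665 nm. n=3, mean ± SEM.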

IRE1α* = IRE1α* (Homo sapiens, UniProt O75460); assay: In vitro determination of IRE1α*–inhibitor complex Kdimer; type: biochemical; conditions: inhibitor-bound IRE1α*
[2] = tested on: mouse splenocytes (C57BL/6); assay: ELISA for secreted IgM from LPS-treated splenocytes; type: cell-based; conditions: 1 μg/mL LPS for three days, 20 μM-1.25 μM
Procedure, shortened: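 C57BL/6 splenocytes, red cells lysed, CellTrace Violet-loaded, plated at 2.5 × 10^5 cells/well in complete RPMI; ±1 μg/ml LPS; test compound in two-fold dilutions (20–1.25 μM) from DMSO at 1:2000 final; 3 days, 37 °C, 5% CO2. Supernatant IgM by ELISA: 1 μg/ml goat anti-IgM capture, anti-IgM-HRP (1:3000), TMB, 1 N H2SO4 stop, A450. n=3, mean ± SEM; one-tailed t-test.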

XBP1 mRNA splicing = XBP1 mRNA splicing in ER-stressed INS-1 cells; type: cell-based, rat; conditions: INS-1 cells treated with brefeldin A or thapsigargin and KIRA8
Procedure, shortened: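 Parental INS-1 cells on poly-D-lysine, grown 48 h. Test compound or DMSO given 1 h before brefeldin A, thapsigargin or DTT. In the sequential format: 10 μM first compound for 30 min, then second compound (0.5 or 1 μM) for 30 min, then 2 mM DTT. Intron-spanning XBP1 RT-PCR, PstI digest, EtBr gel, % spliced. n=3, mean ± SEM; two-tailed t-test versus DTT.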

[3] = tested on: mouse splenocytes (C57BL/6); assay: Plasma cell differentiation of LPS-treated mouse splenocytes, flow cytometry; type: cell-based
Procedure, shortened: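 Splenocytes cultured 3 days ±1 μg/mL LPS with test compound (20–1.25 μM, two-fold, DMSO 1:2000). Cells stained with LIVE/DEAD near-IR (1:1000, 20 min, ice), then anti-CD19/CD45R/CD138 (15 min, ice), then permeabilized for intracellular XBP1s. Plasmablasts gated as CD19+ B220-low CD138-high; division from vital-dye dilution. n=3, mean ± SEM; one-tailed t-test.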

[4] = 1 μg/mL LPS for three days, 20 μM-1.25 μM

dpIRE1α* (dephosphorylated IRE1α*), sequence (O75460 547-977): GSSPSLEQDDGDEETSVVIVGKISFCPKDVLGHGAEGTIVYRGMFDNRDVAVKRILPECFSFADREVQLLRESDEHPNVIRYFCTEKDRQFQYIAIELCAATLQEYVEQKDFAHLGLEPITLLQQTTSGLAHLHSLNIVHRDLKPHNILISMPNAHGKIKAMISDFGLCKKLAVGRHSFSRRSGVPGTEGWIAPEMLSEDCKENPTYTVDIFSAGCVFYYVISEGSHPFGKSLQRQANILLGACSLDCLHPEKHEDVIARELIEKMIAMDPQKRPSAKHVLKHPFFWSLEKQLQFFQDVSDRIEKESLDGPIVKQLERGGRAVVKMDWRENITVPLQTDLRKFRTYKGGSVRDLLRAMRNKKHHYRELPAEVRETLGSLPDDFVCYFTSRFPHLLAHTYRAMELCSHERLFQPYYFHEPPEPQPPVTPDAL
IRE1α*, sequence (O75460 547-977): as above

| Compound | lowering of Kdimer of dpIRE1α* when complexed to ligand [1] | formation of RNase active dimers / dimerization affinity of IRE1α* (IRE1α*) | IgM secretion [2] | XBP1 mRNA splicing (XBP1 mRNA splicing) | XBP1s expression in B cells [3, 4] | plasma cell differentiation, CD138+ [3, 4] | toxicity to splenocytes ([3]; 10 μM and 20 μM KIRA8, LPS, three days) |
| --- | --- | --- | --- | --- | --- | --- | --- |
| O=C(Nc1c[nH]nc1-c1nc2ccc(CN3CCOCC3)cc2[nH]1)NC1CC1 [AT9283] | ~ 80 times | – | – | – | – | – | – |
| NC(=O)Nc1cc(-c2cccc(F)c2)sc1C(=O)N[C@H]1CCCNC1 [AZD7762] | ~ 80 times | – | – | – | – | – | – |
| Cc1ccc2c(NS(=O)(=O)c3ccccc3Cl)cccc2c1Oc1ncccc1-c1ccnc(N[C@H]2CCCNC2)n1 [KIRA8] | – | unable to form RNase active dimers at any concentration tested | reductions | completely suppresses; also recorded: almost completely suppressed | reductions | reductions | cellular toxicity |
